Measurements as given in ChEMBL document CHEMBL5678806, “NMS-P937, an orally available, specific small-molecule polo-like kinase 1 inhibitor with antitumor activity in solid and hematologic malignancies” (Mol Cancer Ther, 2012).
pIC50: −log10 of the molar value. Active and inactive are the calls of the source. The calls are words filed in the database; no cut-off is given here.

Columns and labels:
[1] = biological target: Tyrosine-protein kinase Lyn (Mus musculus) (UniProt P25911); experiment: Inhibition of N-terminal his6-tagged recombinant full-length mouse Lyn expressed in baculovirus infected Sf21 cells assessed as residual activity at 0.1 uM relative to control
[2] = Half-life in Sprague-Dawley rat at 10 mg/kg, po by LC-MS analysis; assay type: ADME, organism-based; conditions: in vivo
[3] = biological target: Insulin receptor-related protein (Homo sapiens) (UniProt P14616); experiment: Inhibition of N-terminal 6His-tagged recombinant human IRR (944 to 1266 residues) expressed in baculovirus infected Sf21 cells assessed as residual activity at 1 uM relative to control
COLO 205 = experiment: Antiproliferative activity against human COLO 205 cells assessed as inhibition of cell growth incubated for 72 hrs by cell-titer glo assay; assay type: functional, cell-based; conditions: COLO 205, 72 h
Summary of the method: (§1)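 Cells seeded 10,000–30,000/cm² (adherent) or 100,000/mL (suspension) in medium with 10% fetal calf serum; after 24 h treated in duplicate with serial dilutions for 72 h. Viable cells read by CellTiter-Glo luminescence; IC50 from sigmoidal fit; at least two independent experiments.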

NCI-H1650 = experiment: Antiproliferative activity against human NCI-H1650 cells assessed as inhibition of cell growth incubated for 72 hrs by cell-titer glo assay; assay type: functional, cell-based; conditions: NCI-H1650, 72 h
Summary of the method: (§2)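 Cells from ATCC or ECACC, kept in supplier-recommended medium with 1% penicillin-streptomycin at 37°C, 5% CO₂. Seeded at 10,000–30,000/cm² (adherent) or 100,000/mL (nonadherent) in medium with 10% fetal calf serum. Dosed after 24 h in duplicate with serial dilutions. Viable cells read by CellTiter-Glo 72 h later. IC50 from sigmoidal fit. At least two independent experiments.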

NCI-H1975 = experiment: Antiproliferative activity against human NCI-H1975 cells assessed as inhibition of cell growth incubated for 72 hrs by cell-titer glo assay; assay type: functional, cell-based; conditions: NCI-H1975, 72 h; summary of the method: as §2
[4] = biological target: Aurora kinase A (Homo sapiens) (UniProt O14965); experiment: Inhibition of N-terminal 6His-tagged recombinant full-length human Aurora-A expressed in Sf21 cells assessed as residual activity at 1 uM relative to control
A2780 [5] = experiment: Induction of mitosis in human A2780 cells xenografted in nu/nu mouse assessed as increased NPM phosphorylation on Thr199 at 60 mg/kg, po administered for 2 to 6 hrs by immunohistochemistry analysis; assay type: functional, organism-based; conditions: time 2-6 hrs
Jurkat = experiment: Antiproliferative activity against human Jurkat cells assessed as inhibition of cell growth incubated for 72 hrs by cell-titer glo assay; assay type: functional, cell-based
Summary of the method: (§3)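 Cells seeded at 10,000–30,000/cm² (adherent) or 100,000/mL (nonadherent) in medium with 10% fetal calf serum; after 24 h, treated in duplicate with serial dilutions for 72 h. Viable cell number read by CellTiter-Glo luminescence; IC50 from sigmoidal fit; at least two independent experiments.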

[6] = Half-life in male cynomolgus monkey at 5 mg/kg, po by LC-MS analysis; assay type: ADME, organism-based, Macaca fascicularis; conditions: in vivo
[7] = biological target: Fibroblast growth factor receptor 4 (Homo sapiens) (UniProt P22455); experiment: Inhibition of N-terminal His6-tagged recombinant human FGFR4 (442 to 755 residues) expressed in baculovirus infected Sf21 cells assessed as residual activity at 0.1 uM relative to control
NCI-H520 = experiment: Antiproliferative activity against human NCI-H520 cells assessed as inhibition of cell growth incubated for 72 hrs by cell-titer glo assay; assay type: functional, cell-based; conditions: NCI-H520, 72 h; summary of the method: as §2
UACC-257 = experiment: Antiproliferative activity against human UACC-257 cells assessed as inhibition of cell growth incubated for 72 hrs by cell-titer glo assay; assay type: functional, cell-based; conditions: UACC-257, 72 h
A2780 [8] = experiment: In vivo inhibition of PLK1 in human A2780 cells xenografted in nu/nu mouse assessed as decreased TCTP phosphorylation on Ser46 at 60 mg/kg, po administered for 6 to 12 hrs by immunohistochemistry analysis; assay type: functional, organism-based; conditions: time lower 6.0 hrs, time upper […]
A2780 [9] = experiment: Induction of DNA damage in human A2780 cells assessed as H2AX phosphorylation at 0.5 to 1 uM incubated for 8 hrs by Western blotting analysis; assay type: functional, cell-based; conditions: dose 0.5-1 µM
[10] = biological target: ALK tyrosine kinase receptor (Homo sapiens) (UniProt Q9UM73); experiment: Inhibition of N-terminal His6-tagged recombinant human ALK (1058 to end residues) expressed in baculovirus infected Sf21 cells assessed as residual activity at 0.1 uM relative to control
[11] = biological target: RAC-alpha serine/threonine-protein kinase (Homo sapiens, UniProt P31749); experiment: Inhibition of AKT1 (unknown origin) in presence of [gamma-33P]ATP
KG-1 = experiment: Antiproliferative activity against human KG-1 cells assessed as inhibition of cell growth incubated for 72 hrs by cell-titer glo assay; assay type: functional, cell-based; conditions: KG-1, 72 h; summary of the method: as §3
[12] = Half-life in Beagle dog at 5 mg/kg, iv by LC-MS analysis; assay type: ADME, organism-based, Canis lupus familiaris; conditions: in vivo
A498 = experiment: Antiproliferative activity against human A498 cells assessed as inhibition of cell growth incubated for 72 hrs by cell-titer glo assay; assay type: functional, cell-based; conditions: A498, 72 h; summary of the method: as §1
[13] = biological target: Serine/threonine-protein kinase 26 (Homo sapiens, UniProt Q9P289); experiment: Inhibition of MST4 (unknown origin) in presence of [gamma-33P]ATP
[14] = biological target: Serine/threonine-protein kinase haspin (Homo sapiens, UniProt Q8TF76); experiment: Inhibition of Haspin (unknown origin) in presence of [gamma-33P]ATP
U-266 = experiment: Antiproliferative activity against human U-266 cells assessed as inhibition of cell growth incubated for 72 hrs by cell-titer glo assay; assay type: functional, cell-based; conditions: U-266, 72 h
[15] = biological target: Mitogen-activated protein kinase 13 (Homo sapiens) (UniProt O15264); experiment: Inhibition of recombinant GST-tagged fusion protein fused to full length human SAPK4 expressed in E. coli assessed as residual activity at 0.1 uM relative to control
SW1417 = experiment: Antiproliferative activity against human SW1417 cells assessed as inhibition of cell growth incubated for 72 hrs by cell-titer glo assay; assay type: functional, cell-based; conditions: SW1417, 72 h
[16] = biological target: Vascular endothelial growth factor receptor 2 (Homo sapiens, UniProt P35968); experiment: Inhibition of VEGFR2 (unknown origin) in presence of [gamma-33P]ATP
[17] = biological target: Tyrosine-protein kinase ZAP-70 (Homo sapiens, UniProt P43403); experiment: Inhibition of ZAP70 (unknown origin) in presence of [gamma-33P]ATP
MOLT-4 = experiment: Antiproliferative activity against human MOLT-4 cells assessed as inhibition of cell growth incubated for 72 hrs by cell-titer glo assay; assay type: functional, cell-based; conditions: MOLT-4, 72 h; summary of the method: as §2
[18] = biological target: Hepatocyte growth factor receptor (Homo sapiens, UniProt P08581); experiment: Inhibition of MET (unknown origin) in presence of [gamma-33P]ATP
[19] = biological target: Tyrosine-protein kinase Fes/Fps (Homo sapiens) (UniProt P07332); experiment: Inhibition of N-terminal His6-tagged recombinant full length human Fes expressed in baculovirus infected Sf21 cells assessed as residual activity at 0.1 uM relative to control
HT-1080 = experiment: Antiproliferative activity against human HT-1080 cells assessed as inhibition of cell growth incubated for 72 hrs by cell-titer glo assay; assay type: functional, cell-based; conditions: HT-1080, 72 h; summary of the method: as §3

Chain of Vascular endothelial growth factor receptor 2 (P35968 whole entry): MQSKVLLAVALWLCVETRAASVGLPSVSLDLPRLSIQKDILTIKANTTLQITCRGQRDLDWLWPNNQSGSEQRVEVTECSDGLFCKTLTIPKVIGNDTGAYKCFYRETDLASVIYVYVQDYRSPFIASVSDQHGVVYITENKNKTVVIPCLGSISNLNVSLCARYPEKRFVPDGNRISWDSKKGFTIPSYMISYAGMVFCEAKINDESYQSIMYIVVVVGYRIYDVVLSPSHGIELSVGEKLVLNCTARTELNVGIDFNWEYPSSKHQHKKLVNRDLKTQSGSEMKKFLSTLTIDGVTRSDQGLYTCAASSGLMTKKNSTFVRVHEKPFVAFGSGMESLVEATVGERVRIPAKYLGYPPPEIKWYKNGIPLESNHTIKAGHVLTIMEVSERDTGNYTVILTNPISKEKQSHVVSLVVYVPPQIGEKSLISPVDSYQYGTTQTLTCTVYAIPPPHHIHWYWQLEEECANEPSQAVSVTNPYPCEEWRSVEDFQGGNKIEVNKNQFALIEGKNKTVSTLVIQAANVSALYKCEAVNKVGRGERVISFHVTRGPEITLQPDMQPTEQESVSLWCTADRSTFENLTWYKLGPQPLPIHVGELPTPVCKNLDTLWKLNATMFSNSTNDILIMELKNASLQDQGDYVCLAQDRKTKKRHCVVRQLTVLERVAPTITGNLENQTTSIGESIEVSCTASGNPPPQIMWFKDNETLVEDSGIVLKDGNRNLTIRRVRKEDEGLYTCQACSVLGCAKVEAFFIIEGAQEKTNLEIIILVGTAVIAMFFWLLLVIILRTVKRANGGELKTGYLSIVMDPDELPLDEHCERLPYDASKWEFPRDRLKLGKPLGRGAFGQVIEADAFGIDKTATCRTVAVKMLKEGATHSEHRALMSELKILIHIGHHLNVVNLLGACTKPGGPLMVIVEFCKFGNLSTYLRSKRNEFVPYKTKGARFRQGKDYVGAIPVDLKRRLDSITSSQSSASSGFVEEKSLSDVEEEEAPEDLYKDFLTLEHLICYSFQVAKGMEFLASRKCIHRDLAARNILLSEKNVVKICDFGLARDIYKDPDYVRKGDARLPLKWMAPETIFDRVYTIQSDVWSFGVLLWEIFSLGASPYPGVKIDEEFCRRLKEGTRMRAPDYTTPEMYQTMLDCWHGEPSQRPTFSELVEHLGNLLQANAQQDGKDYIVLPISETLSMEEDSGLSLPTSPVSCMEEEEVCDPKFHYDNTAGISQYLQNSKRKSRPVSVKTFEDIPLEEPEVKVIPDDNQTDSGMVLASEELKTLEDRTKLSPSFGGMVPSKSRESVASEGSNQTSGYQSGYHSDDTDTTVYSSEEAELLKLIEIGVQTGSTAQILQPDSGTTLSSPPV
Chain of Tyrosine-protein kinase ZAP-70 (P43403 whole entry): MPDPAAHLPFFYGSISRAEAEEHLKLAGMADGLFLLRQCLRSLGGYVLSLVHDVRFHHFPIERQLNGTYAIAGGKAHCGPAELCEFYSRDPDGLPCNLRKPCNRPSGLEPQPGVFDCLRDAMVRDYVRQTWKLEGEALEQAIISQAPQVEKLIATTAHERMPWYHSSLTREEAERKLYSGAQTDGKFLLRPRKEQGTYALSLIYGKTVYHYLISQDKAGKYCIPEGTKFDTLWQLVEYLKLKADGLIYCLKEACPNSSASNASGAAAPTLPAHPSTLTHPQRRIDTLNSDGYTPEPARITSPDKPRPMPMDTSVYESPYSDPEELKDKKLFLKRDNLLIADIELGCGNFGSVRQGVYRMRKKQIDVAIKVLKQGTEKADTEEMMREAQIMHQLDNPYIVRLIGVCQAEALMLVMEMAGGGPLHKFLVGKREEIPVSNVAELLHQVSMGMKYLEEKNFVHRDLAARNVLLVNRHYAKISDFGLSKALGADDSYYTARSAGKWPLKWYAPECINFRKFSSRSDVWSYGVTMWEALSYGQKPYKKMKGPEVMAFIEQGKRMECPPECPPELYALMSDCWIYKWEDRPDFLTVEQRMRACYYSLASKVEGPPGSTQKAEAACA
Chain of Tyrosine-protein kinase Fes/Fps (Homo sapiens) (P07332 whole entry): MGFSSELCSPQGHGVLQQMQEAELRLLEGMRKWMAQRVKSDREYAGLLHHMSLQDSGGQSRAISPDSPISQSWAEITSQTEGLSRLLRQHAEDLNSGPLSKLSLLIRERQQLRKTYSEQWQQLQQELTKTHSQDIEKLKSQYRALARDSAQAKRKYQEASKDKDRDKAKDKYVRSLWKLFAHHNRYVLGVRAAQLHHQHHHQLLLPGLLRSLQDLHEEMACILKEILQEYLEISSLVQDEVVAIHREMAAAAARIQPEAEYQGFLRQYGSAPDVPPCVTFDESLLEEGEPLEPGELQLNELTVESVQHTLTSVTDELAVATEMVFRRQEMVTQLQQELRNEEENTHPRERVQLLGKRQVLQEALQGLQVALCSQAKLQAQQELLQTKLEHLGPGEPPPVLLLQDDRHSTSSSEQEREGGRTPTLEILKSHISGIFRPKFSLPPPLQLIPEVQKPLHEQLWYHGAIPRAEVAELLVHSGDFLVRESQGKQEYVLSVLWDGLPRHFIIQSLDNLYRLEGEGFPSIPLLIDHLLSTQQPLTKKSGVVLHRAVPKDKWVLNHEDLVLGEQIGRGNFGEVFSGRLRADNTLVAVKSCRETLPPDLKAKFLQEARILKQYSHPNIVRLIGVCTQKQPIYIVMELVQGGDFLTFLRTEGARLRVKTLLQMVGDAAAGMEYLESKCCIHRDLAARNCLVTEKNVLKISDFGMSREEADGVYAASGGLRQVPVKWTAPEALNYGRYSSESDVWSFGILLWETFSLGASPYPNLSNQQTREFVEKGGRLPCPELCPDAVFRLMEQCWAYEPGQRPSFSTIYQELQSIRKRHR
Chain of Mitogen-activated protein kinase 13 (Homo sapiens) (O15264 whole entry, the tested form may be a part): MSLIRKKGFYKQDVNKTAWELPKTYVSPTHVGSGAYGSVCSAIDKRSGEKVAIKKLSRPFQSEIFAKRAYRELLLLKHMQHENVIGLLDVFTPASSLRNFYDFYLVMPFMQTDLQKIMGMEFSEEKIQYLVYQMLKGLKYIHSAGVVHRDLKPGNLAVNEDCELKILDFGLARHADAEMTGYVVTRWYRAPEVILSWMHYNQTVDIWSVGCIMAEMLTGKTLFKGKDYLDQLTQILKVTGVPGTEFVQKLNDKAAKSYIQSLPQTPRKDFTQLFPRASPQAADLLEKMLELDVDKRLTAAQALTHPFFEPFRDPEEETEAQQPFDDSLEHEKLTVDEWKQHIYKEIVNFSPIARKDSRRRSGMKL
Chain of ALK tyrosine kinase receptor (Homo sapiens) (Q9UM73 19-1620 limits assumed): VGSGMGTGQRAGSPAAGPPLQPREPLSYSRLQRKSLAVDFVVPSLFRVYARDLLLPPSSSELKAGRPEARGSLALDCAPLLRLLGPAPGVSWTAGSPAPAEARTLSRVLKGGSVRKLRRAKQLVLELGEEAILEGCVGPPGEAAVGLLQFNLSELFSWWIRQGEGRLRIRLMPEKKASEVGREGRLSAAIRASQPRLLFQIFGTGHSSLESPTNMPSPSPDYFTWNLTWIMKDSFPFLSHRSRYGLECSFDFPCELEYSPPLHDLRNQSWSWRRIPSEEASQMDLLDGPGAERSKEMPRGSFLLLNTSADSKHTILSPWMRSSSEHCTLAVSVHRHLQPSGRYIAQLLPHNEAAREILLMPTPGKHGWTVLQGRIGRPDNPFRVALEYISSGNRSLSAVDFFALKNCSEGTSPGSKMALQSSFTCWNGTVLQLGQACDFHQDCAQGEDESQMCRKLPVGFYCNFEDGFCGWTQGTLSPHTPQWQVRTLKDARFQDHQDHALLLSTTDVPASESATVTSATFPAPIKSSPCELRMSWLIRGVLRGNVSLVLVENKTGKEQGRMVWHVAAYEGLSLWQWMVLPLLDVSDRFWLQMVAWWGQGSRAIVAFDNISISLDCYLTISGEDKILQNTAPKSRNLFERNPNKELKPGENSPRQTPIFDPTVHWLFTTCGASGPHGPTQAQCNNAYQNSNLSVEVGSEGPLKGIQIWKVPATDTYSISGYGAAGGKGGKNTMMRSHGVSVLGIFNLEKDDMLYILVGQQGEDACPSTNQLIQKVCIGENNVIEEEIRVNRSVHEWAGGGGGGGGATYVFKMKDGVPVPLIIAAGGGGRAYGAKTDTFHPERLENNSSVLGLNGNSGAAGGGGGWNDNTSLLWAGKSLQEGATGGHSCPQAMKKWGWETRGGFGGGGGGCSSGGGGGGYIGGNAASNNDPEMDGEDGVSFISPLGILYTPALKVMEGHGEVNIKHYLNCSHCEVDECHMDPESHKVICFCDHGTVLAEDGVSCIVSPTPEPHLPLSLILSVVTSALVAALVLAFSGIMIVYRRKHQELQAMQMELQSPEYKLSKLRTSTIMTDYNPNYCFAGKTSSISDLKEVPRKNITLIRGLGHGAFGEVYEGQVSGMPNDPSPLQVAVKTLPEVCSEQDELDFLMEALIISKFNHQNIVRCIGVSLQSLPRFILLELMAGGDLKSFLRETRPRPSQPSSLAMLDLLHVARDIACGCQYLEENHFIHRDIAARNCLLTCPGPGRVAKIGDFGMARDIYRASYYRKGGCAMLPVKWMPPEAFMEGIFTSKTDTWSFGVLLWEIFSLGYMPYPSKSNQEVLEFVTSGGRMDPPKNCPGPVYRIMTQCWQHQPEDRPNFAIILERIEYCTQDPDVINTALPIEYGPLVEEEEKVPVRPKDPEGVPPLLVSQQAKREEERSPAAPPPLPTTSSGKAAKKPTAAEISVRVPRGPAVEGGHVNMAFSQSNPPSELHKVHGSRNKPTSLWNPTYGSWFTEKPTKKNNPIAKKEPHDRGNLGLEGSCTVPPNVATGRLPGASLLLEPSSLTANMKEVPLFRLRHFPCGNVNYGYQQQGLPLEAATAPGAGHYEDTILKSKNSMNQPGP

With `CN1CCN(c2ccc(OC(F)(F)F)c(Nc3ncc4c(n3)-c3c(c(C(N)=O)nn3CCO)CC4)c2)CC1` [ONVANSERTIB] the Activity [1] was 137%, the half-life [2] was 3.1 h and the Activity [3] was 114%. The pIC50 (COLO 205) was 7.49, the pIC50 (NCI-H1650) was 5.62 and the pIC50 (NCI-H1975) was 6.40. For the same compound, the Activity [4] was 113%, the Activity (A2780 [5]) was “Active” and the pIC50 (Jurkat) was 7.32. For the same compound, the half-life [6] was 4.2 h, the Activity [7] was 93% and the pIC50 (NCI-H520) was 7.14. For the same compound, the pIC50 (UACC-257) was 6.36, the inhibition (A2780 [8]) was “Active” and the Activity (A2780 [9]) was “Active”. For the same compound, the Activity [10] was 145%, the pIC50 [11] was < 5.00 and the pIC50 (KG-1) was 7.24. For the same compound, the half-life [12] was 3.9 h, the pIC50 (A498) was 5.97 and the pIC50 [13] was < 5.00. For the same compound, the pIC50 [14] was < 5.00, the pIC50 (U-266) was 7.40 and the Activity [15] was 113%. For the same compound, the pIC50 (SW1417) was 6.22, the pIC50 [16] was < 5.00 and the pIC50 [17] was < 5.00. The pIC50 (MOLT-4) was 7.35, the pIC50 [18] was < 5.00 and the Activity [19] was 73%. It also gave a pIC50 (HT-1080) of 7.23.
